Screens (PubChem)
Shown are actives, neighbours in structure and some others; about 3.8% of the full set was active somewhere.
KCNQ1 block: inhibitors of human KCNQ1 potassium channel; B-score at 10 µM; P51787; CHO-K1 KCNQ1, FluxOR thallium flux fluorescence; active compounds read high; AID 2642; 310,000 tested, 1.3% active;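 active = compounds whose thallium flux B-score, printed positive for inhibition, exceeds three library SD while starting fluorescence stays within three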;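 also: channel opened by potassium depolarization with thallium stimulus after 20 min compound exposure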
KCNK3 block: human KCNK3 channel inhibition, primary screen; CHO-KCNK3 thallium flux, FluxOR fluorescence; active compounds read low; B-score at 10 µM; 340,000 tested, 0.84% active;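 active = B-score under library mean minus 4 SD, starting fluorescence ratio at most library mean plus 5 SD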;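 also: more negative B-score means stronger inhibition of thallium flux through KCNK3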
KCNQ1 act: human KCNQ1 channel potentiation or activation; 310,000 tested, 0.35% active; P51787; CHO-K1 KCNQ1, thallium flux FluxOR fluorescence; active compounds read high; B-score at 10 µM;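 active = fluorescence ratio B-score, a plate-corrected score, at least three library SD, with initial intensity B-score within 5 SD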
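Assay system: stable KCNQ1 CHO-K1 line; medium: assay buffer, equal DMSO in all wells; timing: 90 min dye loading and 20 min compound exposure, both at room temperature; technique: kinetic FluxOR thallium fluorescence, 10-s 1-Hz baseline, 110-s post-stimulus read; read-out basis: B score of baseline-normalized fluorescence ratio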
Kir21 inh: blocks the mouse Kir2.1 inward-rectifier potassium channel; 310,000 tested, 0.85% active; B-score at 10 µM; AID 1672; HEK293-Kir2.1, FluxOR thallium flux fluorescence; active compounds read low;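 active = fluorescence ratio B-score at or below minus 3 SD of library scores, with starting-brightness B-score within 2 SD, cut at about -4.2 in these data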;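 also: channel flux triggered by added potassium and thallium sulfate stimulus; B-score of peak minus minimum fluorescence over baseline after thallium stimulus; more negative B-score means stronger Kir2.1 block with less thallium influx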
Target sequence (P35561 whole entry, looked up): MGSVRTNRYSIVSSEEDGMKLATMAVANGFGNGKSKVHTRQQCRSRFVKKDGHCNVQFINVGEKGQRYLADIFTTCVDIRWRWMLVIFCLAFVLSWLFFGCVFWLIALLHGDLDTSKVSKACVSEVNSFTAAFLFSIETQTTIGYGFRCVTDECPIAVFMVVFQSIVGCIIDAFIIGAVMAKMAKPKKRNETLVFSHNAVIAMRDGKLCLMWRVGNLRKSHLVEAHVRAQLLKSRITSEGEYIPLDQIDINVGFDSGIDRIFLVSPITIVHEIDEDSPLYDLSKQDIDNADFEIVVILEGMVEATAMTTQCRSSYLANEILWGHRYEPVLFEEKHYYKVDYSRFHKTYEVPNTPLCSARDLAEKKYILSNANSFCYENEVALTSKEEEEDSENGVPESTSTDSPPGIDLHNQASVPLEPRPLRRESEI
KCNK9 inh: human KCNK9 channel inhibition. HEK293 KCNK9, FluxOR thallium flux fluorescence; active compounds read low. AID 488922. 310,000 tested, 1.2% active. B-score at 10 µM. Q9NPC2;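 active = ratio B-score over 3 SD below the library mean, with starting fluorescence within 5 SD of its mean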;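 also: negative B-score means less thallium flux so channel inhibition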
hERG protect: hERG (human) protection from proarrhythmic block; CHO-hERG, FluxOR thallium flux, dofetilide IC70 present; activation (rescue from dofetilide block), less the hit threshold, % at 10 µM; Q12809; AID 1511; 310,000 tested, 0.51% active;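 active = activation above the mean of controls blocked by dofetilide plus 5 SD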;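 also: thallium influx through hERG after potassium depolarization seen as dye fluorescence rise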
Numbers without * were called inactive; i = inactive; . = no result shown.

SMILES | KCNQ1 block | KCNK3 block | KCNQ1 act | Kir21 inh | KCNK9 inh | hERG protect
O=C(Nc1nccs1)c1c(O)c2cccc3c2n(c1=O)CCC3 | 6* | . | i | -0.84 | i | -4.0
CC(=O)Nc1cccc(C(=O)/C=C/c2ccc(Br)cc2)c1 | i | i | i | -5.97* | i | -16.7
CC(C#N)Sc1ncnc2sc(-c3ccccc3)cc12 (stereo not given) | 6* | i | i | -0.74 | i | -4.1
O=[N+]([O-])c1cccc(S(=O)(=O)NC2CC3CCC2C3)c1 (stereo not given) | i | i | i | -1.98 | i | 0.2
Cc1ccc(O)c(NC(=S)NC(=O)Cc2ccc(Cl)cc2)c1 | i | i | 50* | 1.06 | i | -6.7
CN(C)c1ccc(-c2sc(Nc3ccccc3)n[n+]2-c2ccc(F)cc2)cc1 | i | i | i | -6.71 | i | -43.7
O=C(COC(=O)c1ccc(O)cc1O)N=c1sccn1Cc1ccccc1Cl | i | i | i | -1.9 | -6.92* | -9.7
CC(NC(=O)COC(=O)c1cc(NS(=O)(=O)c2ccc(Cl)c([N+](=O)[O-])c2)ccc1O)C1CC2CCC1C2 (stereo not given) | 11* | i | i | -1.42 | i | -12.7
Cc1ccc(NC(=O)CSc2ccccc2NC(=O)c2ccccc2)cc1Cl | i | i | i | -0.33 | i | -5.2
O=C(COC(=O)c1cc(Cl)ccc1[N+](=O)[O-])NCc1ccc(Cl)cc1Cl | i | i | i | 1.16 | -7.3* | -9.9
Cc1noc(C)c1CSCC(=O)Nc1ccc(S(C)(=O)=O)cc1 | . | i | . | . | . | .
CCN(CC(=O)NCCc1ccc(S(N)(=O)=O)cc1)Cc1nc2ccccc2c(=O)[nH]1 | i | i | i | -0.13 | i | 4.8*
Cn1c(=O)c2c(nc(N/N=C/c3ccc(OC(=O)c4ccco4)cc3)n2Cc2ccccc2Cl)n(C)c1=O | 7* | i | i | -0.53 | i | -6.0
CC1CCN(C(=O)CSc2ccc(-c3cccnc3)nn2)CC1 | i | i | i | -0.16 | i | -6.2
CC(=O)N1c2ccccc2C(C)CC12CCCCC2 (stereo not given) | i | i | i | -4.72* | i | -8.7
Cc1ccc(O)c(NC(=O)c2ccco2)c1 | i | i | i | 1.31 | i | -4.5
O/N=C/c1cc(Cl)ccc1OCc1cccc2ccccc12 | 7* | . | i | -0.97 | -10.9* | -9.6
CC(C)COc1ccc(S(=O)(=O)n2cc(F)c(=O)[nH]c2=O)cc1 | i | i | i | 0.02 | i | 5.0*
Cc1ccc2oc(C(=O)NCCCN3CCOCC3)c(C)c2c1 | i | i | i | -0.32 | i | -3.2
Clc1ccc(C(Cn2ccnc2)OCc2c(Cl)cccc2Cl)c(Cl)c1 (stereo not given) | . | i | . | . | . | .
Cc1ccccc1S(=O)(=O)NCc1ccc(N2CCN(C)CC2)cc1 | i | i | i | -2.88 | i | -11.3
CC(=O)c1c(-c2ccccc2)c2cc([N+](=O)[O-])ccc2[nH]c1=O | i | i | 8* | 0.73 | i | -3.8
CCOC(=O)c1cc2c(=O)n3cccc(C)c3nc2n(Cc2ccco2)c1=NC(=O)c1cccnc1 | . | i | . | . | . | .
CCOC(=O)C1=C(COC(=O)COc2ccc(Br)cc2)NC(=O)NC1C (stereo not given) | i | i | i | -3.29 | i | -22.0
OCC1OC(n2cnc3ccccc32)CC1O (stereo not given) | i | i | i | -0.02 | i | -6.7
O=C(NCc1ccccc1)c1ccc2c(=O)[nH]c3c(C(=O)NCC4CCCO4)sc(=S)n3c2c1 (stereo not given) | 8* | i | i | 1.28 | i | -19.9
COc1ccc(C(C(=O)Nc2ccc(C(C)C)cc2)N(Cc2ccco2)C(=O)CC2NC(=O)NC2=O)cc1 (stereo not given) | 6* | i | i | 0.1 | i | -2.7
CCOc1ccc(C(Nc2cccnc2)c2cc(Cl)c3cccnc3c2O)cc1 (stereo not given) | 8* | i | i | -1.68 | i | -10.5
COc1ccccc1-c1nc2cc3ccccc3cc2nc1-c1ccccc1 | 9* | i | i | -0.68 | i | -6.5
CC(C)CC(NC(=O)/C(=C/c1ccco1)NC(=O)c1ccc(Br)o1)C(=O)O (stereo not given) | i | i | i | 0.59 | i | -1.5
